Experiments:
Rattus norvegicus [1] = species on record: Rattus norvegicus; assay: Complete remission of DMBA-induced hormone-dependent mammary carcinoma tumors in rats at 8.5 mg; assay type: functional
Outline: (§1)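 Female SD rats bearing DMBA-induced, hormone-dependent mammary adenocarcinoma, with at least one tumor >140 mm², were grouped in tens. Dosing was sc per kg body weight: a single dose daily Monday–Thursday and a double dose Friday. Ovariectomy served as the comparison arm. Complete remission was defined as a tumor no longer palpable. Body weight and tumor area changes were also recorded.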

Rattus norvegicus [2] = species on record: Rattus norvegicus; assay: Percent change in DMBA-induced hormone-dependent mammary carcinoma tumor area at 8.5 mg after 28 days; assay type: functional
Outline: (§2)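 DMBA-induced, hormone-dependent mammary adenocarcinoma in SD rats. Rats bearing at least one tumor >140 mm² were placed in groups of ten. Compound was given sc as a single dose (mg/kg) daily Monday–Thursday and a double dose on Friday. Tumors were counted at the start and as new tumors; responses were scored as complete remission (not palpable), partial remission (≥50% reduction), no change or progression. Tumor area and body weight were recorded as % change.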

Rattus norvegicus [3] = species on record: Rattus norvegicus; assay: Number of DMBA-induced hormone-dependent mammary carcinoma tumors in ovariectomised rats; assay type: functional
Outline: (§3)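 DMBA-induced, hormone-dependent mammary adenocarcinoma in SD rats, with ovariectomy as the treatment. Rats bearing at least one tumor >140 mm² were placed in groups of ten. Tumors were counted at the start and as new tumors. Responses were scored as complete remission, partial remission (≥50% size reduction), no change or progression, with % change in tumor area and body weight.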

Rattus norvegicus [4] = species on record: Rattus norvegicus; assay: Final number of DMBA-induced hormone-dependent mammary carcinoma tumors in rats at 17 mg; assay type: functional
Outline: (§4)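 Sprague-Dawley rats carrying DMBA-induced, hormone-dependent mammary adenocarcinoma, at least one tumor >140 mm², were placed in groups of ten. Compounds were given sc, with doses in mg/kg: a single daily dose Monday to Thursday and a double dose on Friday. Ovariectomy served as a comparator group. New tumors arising during the test were counted.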

Rattus norvegicus [5] = species on record: Rattus norvegicus; assay: Final number of DMBA-induced hormone-dependent mammary carcinoma tumors in rats at 8.5 mg; assay type: functional; outline: as §4
Rattus norvegicus [6] = species on record: Rattus norvegicus; assay: Complete remission of DMBA-induced hormone-dependent mammary carcinoma tumors in ovariectomised rats; assay type: functional; outline: as §1
Rattus norvegicus [7] = species on record: Rattus norvegicus; assay: Partial remission of DMBA-induced hormone-dependent mammary carcinoma tumors in rats at 8.5 mg; assay type: functional; outline: as §2
Rattus norvegicus [8] = species on record: Rattus norvegicus; assay: Percent change in body weight DMBA-induced hormone-dependent mammary carcinoma tumors in rats at 17 mg for 7 days; assay type: functional
Outline: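 DMBA-induced, hormone-dependent mammary adenocarcinoma in SD rats; animals carrying at least one tumor over 140 mm² put in groups of ten. Compound given sc, dose per kg body weight per day: single dose Monday to Thursday, double dose Friday. Body weight read out as % change, alongside tumor counts, remission categories and % change in tumor area.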

Rattus norvegicus [9] = species on record: Rattus norvegicus; assay: Percent change in body weight DMBA-induced hormone-dependent mammary carcinoma tumors in rats at 34 mg for 7 days; assay type: functional
Rattus norvegicus [10] = species on record: Rattus norvegicus; assay: Percent change in body weight DMBA-induced hormone-dependent mammary carcinoma tumors in rats at 8.5 mg for 7 days; assay type: functional
Rattus norvegicus [11] = species on record: Rattus norvegicus; assay: Percent change in DMBA-induced hormone-dependent mammary carcinoma tumor area at 17 mg after 28 days; assay type: functional; outline: as §2
Rattus norvegicus [12] = species on record: Rattus norvegicus; assay: Percent change in DMBA-induced hormone-dependent mammary carcinoma tumor area at 34 mg after 28 days; assay type: functional; outline: as §2
Rattus norvegicus [13] = species on record: Rattus norvegicus; assay: Partial remission of DMBA-induced hormone-dependent mammary carcinoma tumors in rats at 34 mg; assay type: functional; outline: as §2
Rattus norvegicus [14] = species on record: Rattus norvegicus; assay: Partial remission of DMBA-induced hormone-dependent mammary carcinoma tumors in ovariectomised rats; assay type: functional; outline: as §3
Rattus norvegicus [15] = species on record: Rattus norvegicus; assay: Percent unchanged tumor size of DMBA-induced hormone-dependent mammary carcinoma tumors in rats at 8.5 mg; assay type: functional
Rattus norvegicus [16] = species on record: Rattus norvegicus; assay: Percent unchanged tumor size of DMBA-induced hormone-dependent mammary carcinoma tumors in ovarectiemised rats; assay type: functional; outline: as §3
Rattus norvegicus [17] = species on record: Rattus norvegicus; assay: Percent unchanged tumor size of DMBA-induced hormone-dependent mammary carcinoma tumors in rats at 17 mg; assay type: functional
Rattus norvegicus [18] = species on record: Rattus norvegicus; assay: Percent unchanged tumor size of DMBA-induced hormone-dependent mammary carcinoma tumors in rats at 34 mg; assay type: functional
Rattus norvegicus [19] = species on record: Rattus norvegicus; assay: Progression of DMBA-induced hormone-dependent mammary carcinoma tumors in rats at 17 mg; assay type: functional
Rattus norvegicus [20] = species on record: Rattus norvegicus; assay: Progression of DMBA-induced hormone-dependent mammary carcinoma tumors in rats at 34 mg; assay type: functional
Rattus norvegicus [21] = species on record: Rattus norvegicus; assay: Progression of DMBA-induced hormone-dependent mammary carcinoma tumors in rats at 8.5 mg; assay type: functional
Rattus norvegicus [22] = species on record: Rattus norvegicus; assay: Progression of DMBA-induced hormone-dependent mammary carcinoma tumors in ovariectomised rats; assay type: functional; outline: as §3
Rattus norvegicus [23] = species on record: Rattus norvegicus; assay: Complete remission of DMBA-induced hormone-dependent mammary carcinoma tumors in rats at 34 mg; assay type: functional; outline: as §1
Rattus norvegicus [24] = species on record: Rattus norvegicus; assay: Initial tumor number of DMBA-induced hormone-dependent mammary carcinoma in rats at 17 mg; assay type: functional; outline: as §2
Rattus norvegicus [25] = species on record: Rattus norvegicus; assay: Initial tumor number of DMBA-induced hormone-dependent mammary carcinoma in rats at 34 mg; assay type: functional; outline: as §2
Rattus norvegicus [26] = species on record: Rattus norvegicus; assay: Initial tumor number of DMBA-induced hormone-dependent mammary carcinoma in rats at 8.5 mg; assay type: functional; outline: as §2
[27] = target: T1, Estrogen receptor (Mus musculus) (UniProt O08537+P19785); assay: Antiestrogenic activity in uterotrophic test in mice at 0 ug; assay type: functional
Outline: (§5)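 Immature female NMRI mice, 20 days old (14.5 ± 1.2 g), randomly grouped 10 per group. Each received a daily sc injection for 3 days of 0.1 mL olive oil solution containing test compound, together with estrone to stimulate uterine growth. Uteri were removed 24 h after the last injection and weighed. Results are reported as % inhibition of the estrone-stimulated uterine weight gain, mean ± SD.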

[28] = target: T1, Estrogen receptor (Mus musculus); assay: Antiestrogenic activity in uterotrophic test in mice at 100 ug; assay type: functional; outline: as §5
[29] = target: T1, Estrogen receptor (Mus musculus); assay: Antiestrogenic activity in uterotrophic test in mice at 1000 ug; assay type: functional; outline: as §5
[30] = target: T1, Estrogen receptor (Mus musculus); assay: Antiestrogenic activity in uterotrophic test in mice at 3.3 ug; assay type: functional; outline: as §5
[31] = target: T1, Estrogen receptor (Mus musculus); assay: Estrogenic activity in uterotrophic test in mice at 2700 ug; assay type: functional
Outline: (§6)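 Uterine growth stimulation in immature female NMRI mice, 20 days old (14.5 ± 1.2 g), 10 per group. Test compound in 0.1 mL olive oil was given sc daily for 3 days. Uteri were excised 24 h after the final injection and weighed. Effect is reported as mean ± SD.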

[32] = target: T1, Estrogen receptor (Mus musculus); assay: Estrogenic activity in uterotrophic test in mice at 300 ug; assay type: functional
Outline: (§7)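 Immature (20-day-old) female NMRI mice, 14.5 ± 1.2 g, randomized into groups of 10. Given the test compound sc daily for 3 days in 0.1 mL olive oil. Uteri removed 24 h after the last injection; uterine weight taken as the read-out, means ± SD. Dose in μg.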

[33] = target: T1, Estrogen receptor (Mus musculus); assay: Estrogenic activity in uterotrophic test in mice at 30 ug; assay type: functional; outline: as §6
[34] = target: T1, Estrogen receptor (Mus musculus); assay: Estrogenic activity in uterotrophic test in mice at 0 ug; assay type: functional; outline: as §6
[35] = target: T1, Estrogen receptor (Mus musculus); assay: Estrogenic activity in uterotrophic test in mice at 100 ug; assay type: functional; outline: as §6
[36] = target: T1, Estrogen receptor (Mus musculus); assay: Estrogenic activity in uterotrophic test in mice at 900 ug; assay type: functional; outline: as §7
Rattus norvegicus [37] = species on record: Rattus norvegicus; assay: Percent change in body weight DMBA-induced hormone-dependent mammary carcinoma tumors in ovariectomised rats after 7 days; assay type: functional; outline: as §3
[38] = target: T1, Estrogen receptor (Mus musculus); assay: Inhibitory activity in mouse uterine weight test at 0.1 ug; assay type: functional
Outline: (§8)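 Antiuterotrophic (Dorfman) assay in immature 20-day-old female NMRI mice, groups of 10. Uterine growth was stimulated with estrone (0.1 μg) and the test compound was given alongside it, sc daily for 3 days in 0.1 mL olive oil. Uteri were taken 24 h after the last dose. Uterine weight is reported as means ± SD and inhibition as % of the estrone-stimulated response.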

[39] = target: T1, Estrogen receptor (Mus musculus); assay: Inhibitory activity in mouse uterine weight test at 100 ug; assay type: functional; outline: as §8
[40] = target: T1, Estrogen receptor (Mus musculus); assay: Inhibitory activity in mouse uterine weight test at 1000 ug; assay type: functional; outline: as §8
Rattus norvegicus [41] = species on record: Rattus norvegicus; assay: Percent change in DMBA-induced hormone-dependent mammary carcinoma tumor area in ovariectomised rats after 28 days; assay type: functional; outline: as §3
Rattus norvegicus [42] = species on record: Rattus norvegicus; assay: Final number of DMBA-induced hormone-dependent mammary carcinoma tumors in rats at 34 mg; assay type: functional; outline: as §4
[43] = target: T1, Estrogen receptor (Mus musculus); assay: Inhibitory activity in mouse uterine weight test at 3.3 ug; assay type: functional; outline: as §8
Rattus norvegicus [44] = species on record: Rattus norvegicus; assay: Complete remission of DMBA-induced hormone-dependent mammary carcinoma tumors in rats at 17 mg; assay type: functional; outline: as §1
Rattus norvegicus [45] = species on record: Rattus norvegicus; assay: Partial remission of DMBA-induced hormone-dependent mammary carcinoma tumors in rats at 17 mg; assay type: functional; outline: as §2
[46] = system: Estrogen receptor (Bos taurus); assay: Displacement of [3H]estradiol from calf estrogen receptor

T1 sequence (O08537 whole entry, looked up): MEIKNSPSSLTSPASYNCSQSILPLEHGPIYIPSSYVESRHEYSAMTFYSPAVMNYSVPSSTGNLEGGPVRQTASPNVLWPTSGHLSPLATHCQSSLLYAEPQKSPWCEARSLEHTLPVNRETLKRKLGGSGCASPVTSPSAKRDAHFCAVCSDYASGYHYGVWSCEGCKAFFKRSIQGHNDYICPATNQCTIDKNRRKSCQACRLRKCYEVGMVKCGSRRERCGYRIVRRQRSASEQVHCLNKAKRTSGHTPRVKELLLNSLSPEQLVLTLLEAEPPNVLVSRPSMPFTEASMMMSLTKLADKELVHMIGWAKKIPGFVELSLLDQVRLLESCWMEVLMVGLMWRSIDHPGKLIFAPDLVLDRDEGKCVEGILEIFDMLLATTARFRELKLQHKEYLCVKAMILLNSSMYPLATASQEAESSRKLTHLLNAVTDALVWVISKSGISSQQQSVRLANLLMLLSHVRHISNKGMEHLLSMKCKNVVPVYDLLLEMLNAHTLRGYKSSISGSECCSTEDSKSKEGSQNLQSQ
T1 sequence (P19785 whole entry, looked up): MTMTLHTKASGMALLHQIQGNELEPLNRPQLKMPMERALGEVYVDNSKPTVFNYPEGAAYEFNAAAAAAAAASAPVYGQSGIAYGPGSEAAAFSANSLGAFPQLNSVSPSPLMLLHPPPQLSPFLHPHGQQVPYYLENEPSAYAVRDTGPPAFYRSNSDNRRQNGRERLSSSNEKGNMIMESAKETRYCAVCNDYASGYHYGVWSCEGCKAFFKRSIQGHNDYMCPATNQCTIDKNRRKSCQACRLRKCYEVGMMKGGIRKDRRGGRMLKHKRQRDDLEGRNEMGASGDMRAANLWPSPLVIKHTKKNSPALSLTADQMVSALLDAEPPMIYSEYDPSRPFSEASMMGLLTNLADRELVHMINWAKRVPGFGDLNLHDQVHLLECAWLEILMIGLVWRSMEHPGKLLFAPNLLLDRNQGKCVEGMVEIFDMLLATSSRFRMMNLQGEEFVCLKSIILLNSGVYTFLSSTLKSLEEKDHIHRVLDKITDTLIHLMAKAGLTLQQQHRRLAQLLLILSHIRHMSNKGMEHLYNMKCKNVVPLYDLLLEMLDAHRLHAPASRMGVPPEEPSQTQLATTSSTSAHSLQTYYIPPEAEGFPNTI

CCCCC(c1cccc(O)c1)C(CCCC)c1cccc(O)c1 (stereo unspecified)
Tumors (Rattus norvegicus [1]): 2% | Change (Rattus norvegicus [2]): 534% | No. of tumors (Rattus norvegicus [3]): 8 | No. of tumors (Rattus norvegicus [4]): 45 | No. of tumors (Rattus norvegicus [5]): 37 | Tumors (Rattus norvegicus [6]): 74% | Tumors (Rattus norvegicus [7]): 9% | Change (Rattus norvegicus [8]): 1.7% | Change (Rattus norvegicus [9]): 0.3% | Change (Rattus norvegicus [10]): 1.5% | Change (Rattus norvegicus [11]): 389% | Change (Rattus norvegicus [12]): 260% | Tumors (Rattus norvegicus [13]): 9% | Tumors (Rattus norvegicus [14]): 23% | Tumors (Rattus norvegicus [15]): 24% | Tumors (Rattus norvegicus [16]): 3% | Tumors (Rattus norvegicus [17]): 36% | Tumors (Rattus norvegicus [18]): 27% | Tumors (Rattus norvegicus [19]): 55% | Tumors (Rattus norvegicus [20]): 58% | Tumors (Rattus norvegicus [21]): 65% | Tumors (Rattus norvegicus [22]): 0% | Tumors (Rattus norvegicus [23]): 6% | No. of tumors (Rattus norvegicus [24]): 27 | No. of tumors (Rattus norvegicus [25]): 22 | No. of tumors (Rattus norvegicus [26]): 21 | Effect [27]: 10.5 | Effect [28]: 25.9 | Effect [29]: 38.1 | Effect [30]: 33.9 | Effect [31]: 35.2 | Effect [32]: 16.5 | Effect [33]: 11.2 | Effect [34]: 10.5 | Effect [35]: 12.6 | Effect [36]: 30.8 | Change (Rattus norvegicus [37]): 3.6% | inhibition [38]: 3% | inhibition [39]: 45% | inhibition [40]: 1% | Change (Rattus norvegicus [41]): -96% | No. of tumors (Rattus norvegicus [42]): 30 | inhibition [43]: 16% | Tumors (Rattus norvegicus [44]): 3% | Tumors (Rattus norvegicus [45]): 6% | Ka [46]: 2.3e+07 M⁻¹
